ChEMBL document CHEMBL1649420, “Identifying chelators for metalloprotein inhibitors using a fragment-based approach” (J Med Chem, 2011)

Experiments:
[1] = biological target: T1, Polyunsaturated fatty acid 5-lipoxygenase (Homo sapiens) (UniProt P09917); assay: Inhibition of human recombinant 5-lipoxygenase at 1 mM after 10 mins by fluorescence assay
T1 sequence (whole entry): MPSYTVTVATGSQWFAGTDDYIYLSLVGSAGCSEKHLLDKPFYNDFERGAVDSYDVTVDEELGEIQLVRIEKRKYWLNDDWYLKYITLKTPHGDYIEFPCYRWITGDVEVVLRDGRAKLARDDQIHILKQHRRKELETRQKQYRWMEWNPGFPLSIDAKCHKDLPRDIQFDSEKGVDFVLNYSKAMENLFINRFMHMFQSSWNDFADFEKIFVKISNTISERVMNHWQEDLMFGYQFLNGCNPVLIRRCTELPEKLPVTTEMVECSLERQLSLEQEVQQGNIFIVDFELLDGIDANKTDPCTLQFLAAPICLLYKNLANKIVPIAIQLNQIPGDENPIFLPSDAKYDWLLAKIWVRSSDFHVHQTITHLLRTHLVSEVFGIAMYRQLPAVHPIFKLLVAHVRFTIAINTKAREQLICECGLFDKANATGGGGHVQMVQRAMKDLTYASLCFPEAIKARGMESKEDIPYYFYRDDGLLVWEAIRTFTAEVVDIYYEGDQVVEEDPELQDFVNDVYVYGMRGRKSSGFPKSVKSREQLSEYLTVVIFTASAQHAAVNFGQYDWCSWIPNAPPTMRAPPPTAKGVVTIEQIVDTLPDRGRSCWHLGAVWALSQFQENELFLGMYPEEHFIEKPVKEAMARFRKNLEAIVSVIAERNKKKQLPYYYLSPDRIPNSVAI

[2] = biological target: Stromelysin-1 (Homo sapiens) (UniProt P08254); conditions: at 1 mM;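 also: recombinant enzyme, inhibition read after a 30 min incubation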
[3] = biological target: T2, 72 kDa type IV collagenase (Homo sapiens, UniProt P08253); conditions: at 1 mM
Target sequence in this assay (P08253 110-660 limits assumed): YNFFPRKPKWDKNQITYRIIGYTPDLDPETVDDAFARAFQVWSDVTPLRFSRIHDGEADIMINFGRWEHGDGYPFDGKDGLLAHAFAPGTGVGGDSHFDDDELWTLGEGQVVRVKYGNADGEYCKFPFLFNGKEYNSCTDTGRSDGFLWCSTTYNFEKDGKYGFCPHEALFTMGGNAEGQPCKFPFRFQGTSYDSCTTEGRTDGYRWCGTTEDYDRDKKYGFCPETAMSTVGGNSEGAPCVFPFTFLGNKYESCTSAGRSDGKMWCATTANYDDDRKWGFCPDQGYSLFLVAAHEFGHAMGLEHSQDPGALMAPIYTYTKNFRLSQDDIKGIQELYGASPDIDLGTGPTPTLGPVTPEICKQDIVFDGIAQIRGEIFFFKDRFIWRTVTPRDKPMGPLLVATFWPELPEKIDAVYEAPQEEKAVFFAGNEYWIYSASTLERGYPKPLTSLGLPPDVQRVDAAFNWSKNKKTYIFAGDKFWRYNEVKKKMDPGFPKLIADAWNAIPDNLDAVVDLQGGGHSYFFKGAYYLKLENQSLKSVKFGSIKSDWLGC

[4] = biological target: T2, 72 kDa type IV collagenase; assay: Inhibition of human recombinant MMP2 after 30 mins
How it was run: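 Enzyme (1.16 U) preincubated 30 min at 37 °C with fragment in 50 mM HEPES, 10 mM CaCl2, 0.05% Brij-35, pH 7.5. Fluorogenic Mca peptide substrate (4 μM final) then added. Rate of fluorescence increase compared with no-inhibitor control (100%). Single-point 25 μM final for the 8-hydroxyquinoline sublibrary. IC50 fitted to dose-response curves from serial dilutions of DMSO stocks.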
Target sequence in this assay (P08253 whole entry): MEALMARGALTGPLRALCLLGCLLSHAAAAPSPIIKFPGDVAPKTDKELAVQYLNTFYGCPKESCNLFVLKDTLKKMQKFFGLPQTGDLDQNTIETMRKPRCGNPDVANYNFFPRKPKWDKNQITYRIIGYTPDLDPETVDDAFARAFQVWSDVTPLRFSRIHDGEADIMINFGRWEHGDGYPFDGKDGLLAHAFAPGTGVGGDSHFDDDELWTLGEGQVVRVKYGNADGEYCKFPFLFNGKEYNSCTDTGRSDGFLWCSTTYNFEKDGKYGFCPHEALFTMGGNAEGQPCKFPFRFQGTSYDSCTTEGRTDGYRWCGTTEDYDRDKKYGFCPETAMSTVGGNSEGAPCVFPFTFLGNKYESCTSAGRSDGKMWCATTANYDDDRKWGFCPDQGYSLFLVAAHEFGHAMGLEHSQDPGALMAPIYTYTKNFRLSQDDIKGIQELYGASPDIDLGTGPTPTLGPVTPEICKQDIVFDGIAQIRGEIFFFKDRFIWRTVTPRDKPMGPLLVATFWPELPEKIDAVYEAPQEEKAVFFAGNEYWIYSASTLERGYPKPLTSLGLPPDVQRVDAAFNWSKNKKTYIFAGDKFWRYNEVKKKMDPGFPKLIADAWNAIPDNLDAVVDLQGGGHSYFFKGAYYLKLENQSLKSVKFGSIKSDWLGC

Stromelysin-1 (Homo sapiens), sequence (P08254 100-477 limits assumed): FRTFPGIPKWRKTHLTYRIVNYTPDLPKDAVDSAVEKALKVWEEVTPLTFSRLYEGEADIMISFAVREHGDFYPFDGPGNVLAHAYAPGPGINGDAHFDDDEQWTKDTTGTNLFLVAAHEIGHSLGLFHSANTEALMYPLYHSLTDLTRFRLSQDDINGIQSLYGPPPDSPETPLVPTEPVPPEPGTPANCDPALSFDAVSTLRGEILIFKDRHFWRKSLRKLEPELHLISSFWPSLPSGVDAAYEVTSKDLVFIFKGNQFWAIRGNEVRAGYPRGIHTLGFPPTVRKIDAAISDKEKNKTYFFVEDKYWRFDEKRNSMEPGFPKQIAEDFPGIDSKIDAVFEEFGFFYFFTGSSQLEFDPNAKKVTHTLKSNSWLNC

| Structure (SMILES) | inhibition [1] [%] | inhibition [2] [%] | inhibition [3] [%] | IC50 [4] [µM] |
| --- | --- | --- | --- | --- |
| Nc1ccc(C(=O)O)c(O)c1 | 60 | 4 | -1 | – |
| O=C(O)c1cccc(C(=O)O)n1 | 31 | 54 | -6 | – |
| O=C(O)c1cccc(O)c1O | 80 | -1 | -1 | – |
| Cn1cccc(O)c1=O | 88 | -3 | 4 | – |
| O=c1cccccc1O [TROPOLONE] | -3 | 95 | 89 | 146 |
| Nc1[nH]cnc2ncnc1-2 | 9 | 10 | -1 | – |
| O=C(O)c1ccc(F)cc1O | 31 | -2 | -8 | – |
| CCCCc1ccc(C(=O)O)nc1 | 23 | 80 | 43 | – |
| Cc1cc(O)nc(C)n1 | 26 | 6 | 2 | – |
| CCn1ccc(=O)c(O)c1C | 80 | -8 | 16 | – |
| O=C(O)c1cc(F)ccc1O | 49 | -2 | -2 | – |
| Cc1ccc(S(N)(=O)=O)cc1 | 25 | -5 | -2 | – |
| [O-][n+]1cccc2cccc(O)c21 | 66 | 81 | 62 | – |
| Cc1cc(=O)c(O)c(CCl)o1 | 72 | 59 | 44 | – |
| Cc1occ(O)c(=O)c1C(=O)O | 80 | 80 | 56 | – |
| Nc1cc(=O)nc(N)[nH]1 | 65 | 14 | 6 | – |
| c1ccc(CNCc2ccccn2)nc1 | 29 | 93 | 100 | – |
| Cc1cc(=O)c(O)co1 | 80 | 29 | 37 | – |

| Structure (SMILES) | inhibition [1] [%] | inhibition [2] [%] | inhibition [3] [%] | IC50 [4] [µM] |
| --- | --- | --- | --- | --- |
| Cc1nc(O)nc(O)c1C | 33 | 10 | 5 | – |
| CC(=O)C(C)C(C)=O | 64 | -1 | -3 | – |
| Oc1ncccn1 | 8 | 49 | 24 | – |
| O=c1cc(CCl)occ1O | 87 | 68 | 65 | – |
| Cc1cc(O)nc(O)n1 | 24 | 7 | -7 | – |
| C1CNCCNCCN1 | 25 | 48 | 100 | – |
| Cc1ccc(O)c(C(=O)O)c1 | 17 | 76 | 65 | – |
| O=C(O)c1nccc2ccccc12 | 18 | 67 | 42 | – |
| O=C(O)c1ccc(C(=O)O)nc1 | 31 | 91 | -5 | – |
| O=C(O)c1ccccc1O | 20 | -2 | 12 | – |
| O=c1ccocc1O | 81 | 35 | 48 | – |
| O=C(O)c1ncccc1O | 17 | 56 | 58 | – |
| O=C(O)c1cccc(Br)n1 | 29 | 18 | -4 | – |
| CC(=O)C1CCCC1=O (centres undefined) | 79 | 4 | 20 | – |
| Cc1cccc(C(=O)O)c1O | 22 | 13 | 1 | – |
| O=c1occcc1O | 77 | 72 | 66 | – |
| O=C(O)c1cccc[n+]1[O-] | 31 | 18 | 1 | – |
| O=C(O)c1ccccn1 | 16 | 99 | 25 | – |
